# Data from ChEMBL document CHEMBL4330127, “Discovery of Novel Pyruvate Dehydrogenase Kinase 4 Inhibitors for Potential Oral Treatment of Metabolic Diseases” (J Med Chem, 2019).
# Activity calls are given as the source filed them. The calls are words filed in the database; no cut-off is given here.
# What was measured:
# [1] = biological target: T1, [Pyruvate dehydrogenase (acetyl-transferring)] kinase isozyme 4, mitochondrial (Homo sapiens, UniProt Q16654); experiment: Inhibition of PDK4 in HEK293T cells assessed as reduction in PDHE1alpha phosphorylation at Ser-293 residue by measuring phosphorylated PDHE1alpha level at 10 uM after 24 hrs by Western blot analysis; assay type: cell-based
# Procedure, shortened: (§1)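 HEK293T cells grown in high-glucose DMEM with 10% FBS at 37 °C, 5% CO2. Medium renewed after 24 h, then cells exposed to compound for 24 h and lysed. 20 μg protein per lane Western blotted with antibodies to phospho-PDHE1α Ser232, Ser293 and Ser300 and to total PDHE1α. Band intensity quantified relative to control; triplicate.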
# RKO [2] = experiment: Cell cycle arrest in human RKO cells assessed as accumulation at sub-G1 phase at 10 uM after 24 hrs propidium iodide staining based flow cytometry (reference value: 17.6%); assay type: functional
# [3] = Volume of distribution at steady state in rat at 5 mg/kg, iv; assay type: ADME, organism-based; details: in vivo, read-out: Vdss
# RKO [4] = experiment: Induction of apoptosis in human RKO cells assessed as late apoptotic cells at 50 uM after 24 hrs by Annexin V/propidium iodide staining based flow cytometry (reference value: 7.42%); assay type: functional
# HCT-116 [5] = experiment: Cell cycle arrest in human HCT116 cells assessed as accumulation at G1/G0 phase at 25 uM after 24 hrs in presence of oxaliplatin propidium iodide staining based flow cytometry (reference value: 41.3%); assay type: functional
# Procedure, shortened: (§2)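 HCT116 and RKO cells were treated with compound alone or with oxaliplatin for 24 h before harvest. Cells were stained with propidium iodide, and DNA content was analysed by flow cytometry. Cell-cycle phase populations, including sub-G1, are given as percentages.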
# [6] = biological target: T1, [Pyruvate dehydrogenase (acetyl-transferring)] kinase isozyme 4, mitochondrial; experiment: Inhibition of PDK4 in HEK293T cells assessed as reduction in PDHE1alpha phosphorylation at Ser-300 residue by measuring phosphorylated PDHE1alpha level at 10 uM after 24 hrs by Western blot analysis; assay type: cell-based; procedure, shortened: as §1
# HCT-116 [7] = experiment: Cell cycle arrest in human HCT116 cells assessed as accumulation at G1/G0 phase at 50 uM after 24 hrs propidium iodide staining based flow cytometry (reference value: 42%); assay type: functional; procedure, shortened: as §2
# HCT-116 [8] = experiment: Cell cycle arrest in human HCT116 cells assessed as accumulation at S phase at 25 uM after 24 hrs in presence of oxaliplatin propidium iodide staining based flow cytometry (reference value: 5.4%); assay type: functional; procedure, shortened: as §2
# RKO [9] = experiment: Induction of apoptosis in human RKO cells assessed as increase in cleaved caspase-3 expression at 10 to 50 uM after 24 hrs by Western blot analysis; assay type: functional, cell-based
# Procedure, shortened: (§3)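 HCT116 and RKO cells given a range of compound doses for 24 h; lysates probed by Western blot for apoptosis-related proteins (p53, BAX, BCLxL).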
# Cytochrome P450 1A2 = Cytochrome P450 1A2 (Homo sapiens, UniProt P05177); experiment: Inhibition of CYP1A2 in human liver microsomes assessed as reduction in phenacetin-O-deethylation by tandem mass spectrometry analysis; assay type: ADME
# Procedure, shortened: (§4)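 Pooled human liver microsomes incubated with compound at 0–50 μM final; CYP probe activities (phenacetin O-deethylation for 1A2, tolbutamide 4-hydroxylation for 2C9, omeprazole hydroxylation for 2C19, dextromethorphan O-demethylation for 2D6) run as a cocktail incubation and quantified by tandem MS; duplicates; IC50 derived.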
# RKO [10] = experiment: Induction of apoptosis in human RKO cells after 24 hrs by Annexin V/propidium iodide staining based flow cytometry; assay type: functional, cell-based
# HCT-116 [11] = experiment: Cell cycle arrest in human HCT116 cells assessed as accumulation at G2/M phase at 25 uM after 24 hrs propidium iodide staining based flow cytometry (reference value: 22.2%); assay type: functional; procedure, shortened: as §2
# RKO [12] = experiment: Induction of apoptosis in human RKO cells assessed as live cells at 10 uM after 24 hrs by Annexin V/propidium iodide staining based flow cytometry (reference value: 82.4%); assay type: functional
# [13] = AUC (0 to infinity) in rat at 5 mg/kg, iv; assay type: ADME, organism-based; design: dose 5 mg/kg, route intravenous, time infinity; details: in vivo
# Procedure, shortened: (§5)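 Male rats given a single dose, 5 mg/kg intravenously or 10 mg/kg orally. Plasma PK parameters were reported as mean ± SD: AUCt, AUC∞, Cmax, Tmax, T1/2, CL, Vss and oral bioavailability F.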
# [14] = biological target: T1, [Pyruvate dehydrogenase (acetyl-transferring)] kinase isozyme 4, mitochondrial; experiment: Inhibition of PDK4 in HEK293T cells assessed as reduction in PDHE1alpha phosphorylation at Ser-232 residue by measuring phosphorylated PDHE1alpha level at 10 uM after 24 hrs by Western blot analysis; assay type: cell-based; procedure, shortened: as §1
# [15] = Cmax in rat at 10 mg/kg, po; assay type: ADME, organism-based; design: dose 10 mg/kg, route oral; details: in vivo; procedure, shortened: as §5
# RKO [16] = experiment: Induction of apoptosis in human RKO cells assessed as early apoptotic cells at 25 uM after 24 hrs in presence of oxaliplatin by Annexin V/propidium iodide staining based flow cytometry (reference value: 6.33%); assay type: functional
# [17] = Half life in rat at 5 mg/kg, iv; assay type: ADME, organism-based; details: in vivo
# [18] = biological target: Cellular tumor antigen p53 (Homo sapiens) (UniProt P04637); experiment: Induction of p53 phosphorylation at Ser-15 residue in human HCT116 cells after 24 hrs by Western blot analysis; assay type: cell-based; procedure, shortened: as §3
# Cytochrome P450 2C9 = Cytochrome P450 2C9 (Homo sapiens, UniProt P11712); experiment: Inhibition of CYP2C9 in human liver microsomes assessed as reduction in tolbutamide 4-hydroxylation by tandem mass spectrometry analysis; assay type: ADME; procedure, shortened: as §4
# RKO [19] = experiment: Induction of apoptosis in human RKO cells assessed as early apoptotic cells at 50 uM after 24 hrs by Annexin V/propidium iodide staining based flow cytometry (reference value: 9.62%); assay type: functional
# RKO [20] = experiment: Cell cycle arrest in human RKO cells assessed as accumulation at G2/M phase at 10 uM after 24 hrs propidium iodide staining based flow cytometry (reference value: 23.3%); assay type: functional; procedure, shortened: as §2
# Mast cell = experiment: Inhibition of degranulation in IgE-labeled bone marrow-derived mast cells (unknown origin) assessed as reduction in beta-hexosaminidase release by measuring absorbance at 20 uM preincubated for 1 hr followed by HSA stimulation and measured after 15 mins (reference value: 0.26 +/- 0.025); assay type: functional
# RKO [21] = experiment: Cell cycle arrest in human RKO cells assessed as accumulation at G2/M phase at 50 uM after 24 hrs propidium iodide staining based flow cytometry (reference value: 23.3%); assay type: functional; procedure, shortened: as §2
# HCT-116 [22] = experiment: Induction of apoptosis in human HCT116 cells assessed as late apoptotic cells at 25 uM after 24 hrs by Annexin V/propidium iodide staining based flow cytometry (reference value: 8.36%); assay type: functional
# RKO [23] = experiment: Induction of apoptosis in human RKO cells assessed as live cells at 25 uM after 24 hrs in presence of oxaliplatin by Annexin V/propidium iodide staining based flow cytometry (reference value: 86.4%); assay type: functional
# HCT-116 [24] = experiment: Induction of apoptosis in human HCT116 cells assessed as necrotic cells at 50 uM after 24 hrs by Annexin V/propidium iodide staining based flow cytometry (reference value: 2.92%); assay type: functional
# Mus musculus = experiment: Antiallergic activity in mouse model of IgE/antigen-stimulated passive cutaneous anaphylaxis assessed as Evans blue exudation at 50 mg/kg, ip administered as single dose for 1 hr treated at 24 hrs post anti-DNP IgE treatment followed by DNP-HSA/Evans blue addition and measured after 1 hr (reference value: 149 +/- 16.9 ug/ml); assay type: functional
# HCT-116 [25] = experiment: Inhibition of colony formation in human HCT116 cells at 10 to 50 […] after 7 days by crystal violet staining based assay; assay type: functional, cell-based
# Procedure, shortened: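 HCT116 and RKO cells seeded in 6-well plates and treated with compound for 7 days. Cells then fixed and stained with crystal violet to score colony formation.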
# T1 sequence (Q16654 whole entry, looked up): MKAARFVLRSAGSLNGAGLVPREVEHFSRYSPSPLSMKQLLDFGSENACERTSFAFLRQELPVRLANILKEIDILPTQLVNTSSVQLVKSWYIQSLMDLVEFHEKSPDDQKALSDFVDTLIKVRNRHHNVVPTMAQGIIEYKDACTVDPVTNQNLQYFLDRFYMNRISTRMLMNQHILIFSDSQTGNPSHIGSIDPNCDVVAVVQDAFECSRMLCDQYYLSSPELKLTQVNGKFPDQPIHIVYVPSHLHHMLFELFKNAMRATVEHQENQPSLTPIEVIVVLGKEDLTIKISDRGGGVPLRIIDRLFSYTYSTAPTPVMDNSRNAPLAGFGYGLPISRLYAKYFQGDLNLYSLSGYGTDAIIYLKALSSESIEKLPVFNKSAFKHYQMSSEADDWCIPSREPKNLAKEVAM
# Sequence of Cytochrome P450 1A2 (P05177 whole entry): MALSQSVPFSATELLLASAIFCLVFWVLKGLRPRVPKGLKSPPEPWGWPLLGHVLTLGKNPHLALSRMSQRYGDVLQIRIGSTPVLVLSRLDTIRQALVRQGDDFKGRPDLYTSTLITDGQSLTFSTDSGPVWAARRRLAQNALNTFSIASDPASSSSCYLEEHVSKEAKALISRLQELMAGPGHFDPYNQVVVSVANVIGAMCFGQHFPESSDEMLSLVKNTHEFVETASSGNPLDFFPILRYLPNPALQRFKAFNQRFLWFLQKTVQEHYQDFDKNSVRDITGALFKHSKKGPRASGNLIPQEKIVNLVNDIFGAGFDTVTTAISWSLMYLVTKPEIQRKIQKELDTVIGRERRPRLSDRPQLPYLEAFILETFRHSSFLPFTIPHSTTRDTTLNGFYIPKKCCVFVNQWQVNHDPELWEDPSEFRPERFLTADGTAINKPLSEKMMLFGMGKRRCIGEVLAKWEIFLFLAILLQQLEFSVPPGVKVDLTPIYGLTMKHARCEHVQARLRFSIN
# Sequence of Cellular tumor antigen p53 (Homo sapiens) (P04637 whole entry, looked up): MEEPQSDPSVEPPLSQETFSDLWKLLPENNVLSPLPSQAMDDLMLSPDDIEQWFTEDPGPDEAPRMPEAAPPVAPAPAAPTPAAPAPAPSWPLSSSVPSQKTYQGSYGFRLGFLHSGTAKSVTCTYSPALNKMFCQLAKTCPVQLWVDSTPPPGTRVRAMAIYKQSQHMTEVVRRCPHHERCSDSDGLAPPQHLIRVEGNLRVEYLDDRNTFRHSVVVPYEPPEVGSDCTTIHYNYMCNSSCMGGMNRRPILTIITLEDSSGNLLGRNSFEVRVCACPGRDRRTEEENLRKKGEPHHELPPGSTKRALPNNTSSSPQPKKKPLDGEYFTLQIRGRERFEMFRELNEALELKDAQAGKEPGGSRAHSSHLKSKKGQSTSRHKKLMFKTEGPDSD
# Sequence of Cytochrome P450 2C9 (P11712 whole entry): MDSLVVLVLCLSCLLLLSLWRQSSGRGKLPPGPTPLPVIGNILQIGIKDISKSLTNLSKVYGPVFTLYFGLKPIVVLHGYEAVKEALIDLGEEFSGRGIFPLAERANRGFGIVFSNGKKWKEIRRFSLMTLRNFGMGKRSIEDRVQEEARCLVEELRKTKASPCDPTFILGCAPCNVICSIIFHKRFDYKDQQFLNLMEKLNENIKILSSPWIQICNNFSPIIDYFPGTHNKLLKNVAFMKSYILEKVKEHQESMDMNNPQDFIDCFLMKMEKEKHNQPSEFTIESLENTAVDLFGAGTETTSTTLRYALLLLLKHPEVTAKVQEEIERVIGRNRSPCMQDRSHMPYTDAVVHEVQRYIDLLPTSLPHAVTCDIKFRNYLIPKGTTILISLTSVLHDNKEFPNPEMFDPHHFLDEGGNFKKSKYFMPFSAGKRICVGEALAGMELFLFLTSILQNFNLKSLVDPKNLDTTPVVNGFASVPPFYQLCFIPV
compound,measurement,setting,value
Cl.O=C1c2ccccc2C(=O)c2c1cccc2-c1cnn(C2CCNCC2)c1,fold change (FC),[1],0.18
same,Activity,RKO [2],21.4%
same,Vd,[3],5.52 L/kg
same,Activity,RKO [4],49%
same,Activity,HCT-116 [5],17.8%
same,fold change (FC),[6],0.26
same,Activity,HCT-116 [7],11.2%
same,Activity,HCT-116 [8],12.7%
same,Activity,RKO [9],Active
same,IC50,Cytochrome P450 1A2,16.3 µM
same,Activity,RKO [10],Dose-dependent effect
same,Activity,HCT-116 [11],37.1%
same,Activity,RKO [12],82.8%
same,AUC(0-inf),[13],7610 ng·h/mL
same,fold change (FC),[14],0.04
same,Cmax,[15],565 ng/mL
same,Activity,RKO [16],24.4%
same,half-life,[17],7.06 h
same,Activity,[18],Dose-dependent effect
same,IC50,Cytochrome P450 2C9,> 50 µM
same,Activity,RKO [19],41.4%
same,Activity,RKO [20],18.1%
same,OD,Mast cell,0.126
same,Activity,RKO [21],2.8%
same,Activity,HCT-116 [22],23.9%
same,Activity,RKO [23],36.8%
same,Activity,HCT-116 [24],20.2%
same,Activity,Mus musculus,49.9 µg/mL
same,inhibition,HCT-116 [25],Active
